Test results: ChEMBL document CHEMBL3822356, “Urotensin II((4-11)) Azasulfuryl Peptides: Synthesis and Biological Activity” (J Med Chem, 2016)
The source made the active and inactive calls. The rule behind the calls is not given here. Where a SMILES comes first, the peptide text is derived from it.

Key:
[1] = biological target: T1, Urotensin-2 receptor (Homo sapiens, UniProt Q9UKP6); assay: Displacement of [125I]-hU2 from human UT2 receptor expressed in CHO cells after 90 mins by gamma counter assay; type: cell-based
T1 sequence (Q9UKP6 whole entry): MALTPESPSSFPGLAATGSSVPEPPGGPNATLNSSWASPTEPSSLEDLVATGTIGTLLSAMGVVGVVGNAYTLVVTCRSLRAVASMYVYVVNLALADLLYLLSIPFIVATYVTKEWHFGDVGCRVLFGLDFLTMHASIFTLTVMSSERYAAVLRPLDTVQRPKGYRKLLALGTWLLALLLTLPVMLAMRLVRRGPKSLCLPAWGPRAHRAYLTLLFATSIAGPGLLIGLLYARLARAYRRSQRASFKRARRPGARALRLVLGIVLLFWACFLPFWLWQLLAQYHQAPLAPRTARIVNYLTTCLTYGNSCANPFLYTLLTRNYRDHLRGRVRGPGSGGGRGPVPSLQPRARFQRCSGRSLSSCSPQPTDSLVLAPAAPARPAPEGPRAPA
Method in brief: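 CHO cells overexpressing human UT receptor incubated with test peptide. Displacement of 125I-hUII from UT measured. At least three independent experiments, each determination in triplicate; mean ± S.E.M.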

[2] = biological target: T2, Urotensin-2 receptor (Homo sapiens) (UniProt Q9UKP6); assay: Displacement of [125I]-hU2 from human UT2 receptor expressed in CHO cells at 10^-5 M after 90 mins by gamma counter assay; type: cell-based
T2 sequence (whole entry): T1 sequence (Q9UKP6 whole entry)

[3] = biological target: T3, Urotensin-2 receptor (Rattus norvegicus) (UniProt P49684); assay: Partial agonist activity at UT2 receptor in Sprague-Dawley rat thoracic aorta ring assessed as induction of aortic contractions at 10 to 100 uM relative to KCl; type: tissue-based
T3 sequence (whole entry): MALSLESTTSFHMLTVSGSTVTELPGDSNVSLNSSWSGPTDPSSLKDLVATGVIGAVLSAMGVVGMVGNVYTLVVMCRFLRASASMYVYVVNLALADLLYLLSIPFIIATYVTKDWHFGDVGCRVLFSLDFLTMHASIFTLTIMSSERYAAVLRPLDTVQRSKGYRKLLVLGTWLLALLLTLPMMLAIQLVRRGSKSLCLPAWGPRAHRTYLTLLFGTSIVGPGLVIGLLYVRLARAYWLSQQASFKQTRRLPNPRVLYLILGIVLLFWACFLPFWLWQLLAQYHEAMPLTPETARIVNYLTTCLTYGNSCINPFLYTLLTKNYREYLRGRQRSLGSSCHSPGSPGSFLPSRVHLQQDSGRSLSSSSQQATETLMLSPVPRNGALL
Method in brief: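 Peptides applied alone to rat aortic rings to test for induced contraction. Response expressed as percent of KCl-induced contraction.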

[4] = biological target: T3, Urotensin-2 receptor (Rattus norvegicus); assay: Antagonist activity at UT2 receptor in Sprague-Dawley rat thoracic aorta ring assessed as Emax for hU2-induced aortic contractions at 10^-5M relative to KCl; type: tissue-based
Method in brief: (§1)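 Rat aortic rings pre-exposed to test peptide at 10^-5 M, then given cumulative increasing concentrations (10^-11 to 10^-6 M) of hUII or URP. Contraction measured to give pEC50 and Emax, expressed relative to KCl-induced contraction. Mean ± SEM; unpaired Student's t test against hUII or URP alone.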

[5] = biological target: T3, Urotensin-2 receptor (Rattus norvegicus); assay: Antagonist activity at UT2 receptor in Sprague-Dawley rat thoracic aorta ring assessed as Emax for URP-induced aortic contractions at 10^-5M relative to KCl; type: tissue-based; method in brief: as §1

| IC50 [1] | inhibition [2] | Efficacy [3] | Emax [4] | Emax [5] | Structure (SMILES) | Activity [3] |
| --- | --- | --- | --- | --- | --- | --- |
| > 1 µM | 40% | 3% | 65% | 105% | CC(C)[C@H](NC(=O)[C@@H]1CSSC[C@H](NC(=O)[C@@H](N)CC(=O)O)C(=O)N[C@@H](Cc2ccccc2)C(=O)NN(Cc2ccc3ccccc3c2)S(=O)(=O)N[C@@H](CCCCN)C(=O)N[C@@H](Cc2ccc(O)cc2)C(=O)N1)C(=O)O | – |
| > 1 µM | 40% | 3% | 87% | 101% | CC(C)[C@H](NC(=O)[C@@H]1CSSC[C@H](NC(=O)[C@@H](N)CC(=O)O)C(=O)N[C@@H](Cc2ccccc2)C(=O)NN(Cc2ccccc2)S(=O)(=O)N[C@@H](CCCCN)C(=O)N[C@@H](Cc2ccc(O)cc2)C(=O)N1)C(=O)O (HELM PEPTIDE1{D.C.F.[NCCCC[C@H](NS(=O)(=O)N(Cc1ccccc1)N[*:1])C(=O)[*:2]].Y.C.V}$PEPTIDE1,PEPTIDE1,2:R3-6:R3$$$V2.0) | – |
| > 1 µM | 40% | 3% | 51% | 69% | CC(C)[C@H](NC(=O)[C@@H]1CSSC[C@H](NC(=O)[C@@H](N)CC(=O)O)C(=O)N[C@@H](Cc2ccccc2)C(=O)NN(Cc2ccc(-c3ccccc3)cc2)S(=O)(=O)N[C@@H](CCCCN)C(=O)N[C@@H](Cc2ccc(O)cc2)C(=O)N1)C(=O)O | – |
| – | – | – | – | – | CC(C)[C@H](NC(=O)[C@@H]1CSSC[C@H](NC(=O)[C@H](C)N)C(=O)N[C@@H](Cc2ccccc2)C(=O)N[C@@H](Cc2c[nH]c3ccccc23)C(=O)N[C@@H](CCCCN)C(=O)N[C@@H](Cc2ccc(O)cc2)C(=O)N1)C(=O)O | Active |
| > 1 µM | 40% | 3% | 29% | 38% | CC(C)[C@H](NC(=O)[C@@H]1CSSC[C@H](NC(=O)[C@@H](N)CC(=O)O)C(=O)N[C@@H](Cc2ccccc2)C(=O)NN(Cc2cccc3ccccc23)S(=O)(=O)N[C@@H](CCCCN)C(=O)N[C@@H](Cc2ccc(O)cc2)C(=O)N1)C(=O)O | – |
| – | – | – | – | – | CC(C)[C@H](NC(=O)[C@@H]1CSSC[C@H](NC(=O)[C@H](CC(=O)O)NC(=O)[C@@H]2CCCN2C(=O)[C@@H](NC(=O)[C@@H](N)CCC(=O)O)[C@@H](C)O)C(=O)N[C@@H](Cc2ccccc2)C(=O)N[C@@H](Cc2c[nH]c3ccccc23)C(=O)N[C@@H](CCCCN)C(=O)N[C@@H](Cc2ccc(O)cc2)C(=O)N1)C(=O)O | Active |

| Structure (SMILES) | IC50 [1] | inhibition [2] | Efficacy [3] | Emax [4] | Emax [5] | Activity [3] |
| --- | --- | --- | --- | --- | --- | --- |
| CC(C)[C@H](NC(=O)[C@@H]1CSSC[C@H](NC(=O)[C@@H](N)CC(=O)O)C(=O)N[C@@H](Cc2ccccc2)C(=O)N[C@@H](Cc2c[nH]c3ccccc23)C(=O)NN(CCCCN(C)C)S(=O)(=O)N[C@@H](Cc2ccc(O)cc2)C(=O)N1)C(=O)O (HELM PEPTIDE1{D.C.F.W.[CN(C)CCCCN(N[*:1])S(=O)(=O)N[C@@H](Cc1ccc(O)cc1)C(=O)[*:2]].C.V}$PEPTIDE1,PEPTIDE1,2:R3-6:R3$$$V2.0) | > 1 µM | 40% | – | 83% | 110% | inactive |
| CC(C)[C@H](NC(=O)[C@@H]1CSSC[C@H](NC(=O)[C@@H](N)CC(=O)O)C(=O)N[C@@H](Cc2ccccc2)C(=O)N[C@@H](Cc2c[nH]c3ccccc23)C(=O)NN(CCCCN)S(=O)(=O)N[C@@H](Cc2ccc(O)cc2)C(=O)N1)C(=O)O (HELM PEPTIDE1{D.C.F.W.[NCCCCN(N[*:1])S(=O)(=O)N[C@@H](Cc1ccc(O)cc1)C(=O)[*:2]].C.V}$PEPTIDE1,PEPTIDE1,2:R3-6:R3$$$V2.0) | > 1 µM | 40% | – | 83% | 110% | inactive |
